This note sets out measurements from ChEMBL document CHEMBL3861962 (Eur J Med Chem, 2016).

Data set [1] concerns the target T1, Cytochrome P450 2C9 (Homo sapiens, UniProt P11712). The data set is described as follows: Drug metabolism assessed as human recombinant CYP2C9-mediated formation of N-(6-ethoxy-5-(2-methoxyphenoxy)-2,2'-bipyrimidin-4-yl)-4-(1-hydroxy-2-methylpropan-2-yl)benzenesulfonamide at 5 uM in presence of NADPH after 30 mins by LC-MS/MS analysissss. It counts as ADME. The settings on record: recombinant enzyme, 0.5 h. The method, boiled down: (§1)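 Substrate at 5 μM final in 100 mM potassium phosphate, pH 7.4, incubated with human liver microsomes or baculovirus-expressed recombinant CYP3A4, 2D6 or 2C9. Reaction started with 1 mM NADPH and run 0, 15 and 30 min at 37 °C. Stopped with ice-cold acetonitrile containing labetalol internal standard, then centrifuged. Supernatant analysed by LC-MS/MS on a C18 column at 40 °C. Blank was enzyme without substrate.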

For a further data set, the target named is Cytochrome P450 2D6 (Homo sapiens, UniProt P10635). Nature of the data set: Drug metabolism assessed as human recombinant CYP2D6-mediated metabolite formation by measuring parent compound remaining at 5 uM in presence of NADPH after 30 mins by LC-MS/MS analysis. The settings on record: recombinant enzyme, 0.5 h. It counts as ADME. In a few lines:
as §1

Data set [2] addresses T1, Cytochrome P450 2C9. The data set is described as follows: Drug metabolism assessed as human recombinant CYP2C9-mediated metabolite formation by measuring parent compound remaining at 5 uM in presence of NADPH after 30 mins by LC-MS/MS analysis. Format: ADME. The settings on record: recombinant enzyme, 0.5 h. The method, boiled down:
as §1

Data set [3] in a line: Drug metabolism in human liver microsomes assessed as formation of N-(6-ethoxy-5-(2-methoxyphenoxy)-2,2'-bipyrimidin-4-yl)-4-(1-hydroxy-2-methylpropan-2-yl)benzenesulfonamide at 5 uM in presence of NADPH after 30 mins by LC-MS/MS analysissss. It counts as ADME. As to conditions: 0.5 h. In a few lines:
(§2)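 Pooled human liver microsomes in 100 mM potassium phosphate, pH 7.4, with test compound at 5 μM final. Reaction started with 1 mM NADPH (final) and run at 37 °C in a shaking water bath for 0, 15 and 30 min. Stopped with an equal volume of ice-cold acetonitrile containing 0.6 μM labetalol as internal standard. Protein was spun out and the supernatant analysed by LC-MS/MS. Blank had no compound.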
Background: Liver microsomes are vesicles of endoplasmic reticulum, rich in cytochrome P450 enzymes.

Data set [4] deals with T2, Cytochrome P450 3A4 (Homo sapiens, UniProt P08684). Nature of the data set: Drug metabolism assessed as human recombinant CYP3A4-mediated formation of N-(6-ethoxy-5-(2-methoxyphenoxy)-2,2'-bipyrimidin-4-yl)-4-(1-hydroxy-2-methylpropan-2-yl)benzenesulfonamide at 5 uM in presence of NADPH after 30 mins by LC-MS/MS analysissss. Format: ADME. As to conditions: recombinant enzyme, 0.5 h. In a few lines: as §1

For data set [5], the target named is T2, Cytochrome P450 3A4. Nature of the data set: Drug metabolism assessed as human recombinant CYP3A4-mediated metabolite formation by measuring parent compound remaining at 5 uM in presence of NADPH after 30 mins by LC-MS/MS analysis. It counts as ADME. The settings on record: recombinant enzyme, 0.5 h. The method, boiled down:
as §1

Data set [6] is described as follows: Metabolic stability in human liver microsomes assessed as parent compound remaining at 5 uM in presence of NADPH after 30 mins by LC-MS/MS analysis. Format: ADME. As to conditions: read-out: Stability. The method, boiled down: as §2
Data set [7] is described as follows: Retention time of the compound. It counts as physicochemical.
The target in data set [8] is T3, Endothelin-1 receptor (Homo sapiens) (UniProt P25101).
T3 sequence (whole entry): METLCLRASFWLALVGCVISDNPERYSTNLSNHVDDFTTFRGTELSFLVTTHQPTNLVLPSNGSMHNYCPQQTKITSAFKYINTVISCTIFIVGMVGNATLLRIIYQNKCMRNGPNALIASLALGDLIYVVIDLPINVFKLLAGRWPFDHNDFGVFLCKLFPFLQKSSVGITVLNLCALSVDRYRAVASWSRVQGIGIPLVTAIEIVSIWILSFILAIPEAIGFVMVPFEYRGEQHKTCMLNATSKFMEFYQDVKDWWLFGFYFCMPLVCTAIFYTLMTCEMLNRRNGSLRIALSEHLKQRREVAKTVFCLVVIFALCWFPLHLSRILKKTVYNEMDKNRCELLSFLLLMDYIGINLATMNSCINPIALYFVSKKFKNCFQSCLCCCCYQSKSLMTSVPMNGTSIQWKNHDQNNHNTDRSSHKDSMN
The data set is described as follows: Agonist activity at ETA receptor in human SKNMC cells assessed as induction of Ca2+ mobilization at 10 nM by fluorimetric method relative to control. The settings on record: SK-N-MC. Format: functional, cell-based. In a few lines: (§3)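 ETA functional assay run by Cerep in human neuroblastoma SK-N-MC cells at 22 °C with fluorimetric read-out. Test solutions were 1, 10, 100 and 1000 nM. Agonist response is given as % of the control response to 100 nM endothelin-1. For antagonist mode, inhibition is given as % of the control endothelin-1 agonist response, with BQ-123 as reference antagonist.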
Background: Calcium assays in cells follow changes in intracellular calcium, usually with a dye or a luminescent sensor.

For data set [9], the target named is T3, Endothelin-1 receptor (Homo sapiens). Nature of the data set: Antagonist activity at ETA receptor in human SKNMC cells assessed as inhibition of endothelin-1-mediated Ca2+ mobilization at 1 nM by fluorimetric method relative to control. Format: functional, cell-based. The settings on record: SK-N-MC. The method, boiled down: as §3
Data set [10] has the same target. The data set is described as follows: Agonist activity at ETA receptor in human SKNMC cells assessed as induction of Ca2+ mobilization at 1 nM by fluorimetric method relative to control. Format: functional, cell-based. The settings on record: SK-N-MC. In a few lines: as §3
Data set [11] shares this target. Nature of the data set: Agonist activity at ETA receptor in human SKNMC cells assessed as induction of Ca2+ mobilization at 100 nM by fluorimetric method relative to control. Format: functional, cell-based. The settings on record: SK-N-MC. In a few lines: as §3
Data set [12] addresses T2, Cytochrome P450 3A4. The data set is described as follows: Drug level assessed as human recombinant CYP3A4-mediated compound formation treated with 4-(1,1,1,3,3,3-Hexafluoro-2-methoxypropan-2-yl)-N-(6-(2-hydroxyethoxy)-5-(2-methoxyphenoxy)-2,2'-bipyrimidin-4-yl)benzenesulfonamide at 5 uM in presence of NADPH after 30 mins by LC-MS/MS analysis. Format: ADME. The settings on record: recombinant enzyme, 0.5 h. The method, boiled down:
as §1

Data set [13] concerns the target T2, Cytochrome P450 3A4. The data set is described as follows: Drug metabolism assessed as human recombinant CYP3A4-mediated formation of 4-(1,1,1,3,3,3-hexafluoro-2-hydroxypropan-2-yl)-N-(6-(2-hydroxyethoxy)-5-(2-hydroxyphenoxy)-2,2'-bipyrimidin-4-yl)benzenesulfonamide at 5 uM in presence of NADPH after 30 mins by LC-MS/MS analysis. It counts as ADME. The settings on record: recombinant enzyme, 0.5 h. The method, boiled down:
as §1

Data set [14] addresses T4, Endothelin receptor type B (Homo sapiens) (UniProt P24530).
T4 sequence (whole entry): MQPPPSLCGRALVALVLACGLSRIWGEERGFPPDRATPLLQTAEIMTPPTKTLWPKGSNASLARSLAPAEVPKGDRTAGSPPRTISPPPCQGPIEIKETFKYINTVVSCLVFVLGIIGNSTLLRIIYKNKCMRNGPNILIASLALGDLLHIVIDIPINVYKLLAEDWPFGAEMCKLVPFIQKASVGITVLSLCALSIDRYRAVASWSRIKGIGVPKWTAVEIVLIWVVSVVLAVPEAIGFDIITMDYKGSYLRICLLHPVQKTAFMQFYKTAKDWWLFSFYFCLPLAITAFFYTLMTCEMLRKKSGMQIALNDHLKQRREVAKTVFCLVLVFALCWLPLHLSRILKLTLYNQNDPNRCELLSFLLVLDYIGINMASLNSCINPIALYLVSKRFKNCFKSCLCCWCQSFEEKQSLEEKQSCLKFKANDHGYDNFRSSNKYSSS
Nature of the data set: Antagonist activity at human recombinant ETB expressed in CHOK1 cells assessed as inhibition of endothelin-1-mediated Ca2+ mobilization at 1 nM by fluorimetric method relative to control. The settings on record: CHO-K1. Format: functional, cell-based. In a few lines:
(§4)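 ETB functional assay run by Cerep in human recombinant CHO-k1 cells at 22 °C with fluorimetric read-out. Test solutions were 1, 10, 100 and 1000 nM. Agonist response is given as % of the control response to 100 nM endothelin-1. For antagonist mode, inhibition is given as % of the control endothelin-1 agonist response, with BQ-788 as reference antagonist.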

A short description of data set [15]: Drug metabolism in human liver microsomes assessed as formation of 4-(1,1,1,3,3,3-hexafluoro-2-hydroxypropan-2-yl)-N-(6-(2-hydroxyethoxy)-5-(2-hydroxyphenoxy)-2,2'-bipyrimidin-4-yl)benzenesulfonamide at 5 uM in presence of NADPH after 30 mins by LC-MS/MS analysis. It counts as ADME. As to conditions: 0.5 h. In a few lines: as §1
For data set [16], the target named is T4, Endothelin receptor type B (Homo sapiens). The data set is described as follows: Agonist activity at human recombinant ETB receptor expressed in CHOK1 cells assessed as induction of Ca2+ mobilization at 10 nM by fluorimetric method relative to control. It counts as functional, cell-based. The settings on record: CHO-K1. The method, boiled down: as §4

Data set [17] shares this target. Nature of the data set: Agonist activity at human recombinant ETB receptor expressed in CHOK1 cells assessed as induction of Ca2+ mobilization at 100 nM by fluorimetric method relative to control. Format: functional, cell-based. The settings on record: CHO-K1. In a few lines:
as §4

Data set [18] has as its target T3, Endothelin-1 receptor (Homo sapiens). Nature of the data set: Antagonist activity at ETA receptor in human SKNMC cells assessed as inhibition of endothelin-1-mediated Ca2+ mobilization at 100 nM by fluorimetric method relative to control. Format: functional, cell-based. As to conditions: SK-N-MC. In a few lines:
as §3

Data set [19] has as its target T4, Endothelin receptor type B (Homo sapiens). Nature of the data set: Antagonist activity at human recombinant ETB expressed in CHOK1 cells assessed as inhibition of endothelin-1-mediated Ca2+ mobilization at 100 nM by fluorimetric method relative to control. The settings on record: CHO-K1. It counts as functional, cell-based. The method, boiled down:
as §4

Data set [20] in a line: Cytotoxicity against CHOK1 cells assessed as decrease in cell viability after 24 hrs by MTT assay. It counts as toxicity, cell-based, Cricetulus griseus. The settings on record: Chinese hamster, CHO-K1 cells. The method, boiled down: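 CHO-k1 cells grown in phenol-red-free DMEM/F-12 with 10% FBS, seeded at 20,000 cells/well and allowed to attach overnight. Exposure was 24 h to 0.1–200 μM, with DMSO as vehicle control. MTT at 1 mg/mL for 3 h at 37 °C, formazan dissolved in DMSO, absorbance read at 570 nm. Data given as % OD of vehicle control; IC50 taken from dose–response curve fits.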

Data set [21] addresses T4, Endothelin receptor type B (Homo sapiens). The data set is described as follows: Antagonist activity at human recombinant ETB expressed in CHOK1 cells assessed as inhibition of endothelin-1-mediated Ca2+ mobilization at 10 nM by fluorimetric method relative to control. It counts as functional, cell-based. As to conditions: CHO-K1. In a few lines: as §4
A short description of data set [22]: Drug level in human liver microsomes treated with 4-(1,1,1,3,3,3-Hexafluoro-2-methoxypropan-2-yl)-N-(6-(2-hydroxyethoxy)-5-(2-methoxyphenoxy)-2,2'-bipyrimidin-4-yl)benzenesulfonamide at 5 uM in presence of NADPH after 30 mins by LC-MS/MS analysis. The settings on record: 0.5 h. Format: ADME. In a few lines:
as §1

Data set [23] addresses T4, Endothelin receptor type B (Homo sapiens). The data set is described as follows: Agonist activity at human recombinant ETB receptor expressed in CHOK1 cells assessed as induction of Ca2+ mobilization at 1 nM by fluorimetric method relative to control. It counts as functional, cell-based. As to conditions: CHO-K1. The method, boiled down: as §4
In data set [24] the target is T3, Endothelin-1 receptor (Homo sapiens). The data set is described as follows: Antagonist activity at ETA receptor in human SKNMC cells assessed as inhibition of endothelin-1-mediated Ca2+ mobilization at 10 nM by fluorimetric method relative to control. Format: functional, cell-based. As to conditions: SK-N-MC. In a few lines: as §3

T1 sequence (P11712 whole entry): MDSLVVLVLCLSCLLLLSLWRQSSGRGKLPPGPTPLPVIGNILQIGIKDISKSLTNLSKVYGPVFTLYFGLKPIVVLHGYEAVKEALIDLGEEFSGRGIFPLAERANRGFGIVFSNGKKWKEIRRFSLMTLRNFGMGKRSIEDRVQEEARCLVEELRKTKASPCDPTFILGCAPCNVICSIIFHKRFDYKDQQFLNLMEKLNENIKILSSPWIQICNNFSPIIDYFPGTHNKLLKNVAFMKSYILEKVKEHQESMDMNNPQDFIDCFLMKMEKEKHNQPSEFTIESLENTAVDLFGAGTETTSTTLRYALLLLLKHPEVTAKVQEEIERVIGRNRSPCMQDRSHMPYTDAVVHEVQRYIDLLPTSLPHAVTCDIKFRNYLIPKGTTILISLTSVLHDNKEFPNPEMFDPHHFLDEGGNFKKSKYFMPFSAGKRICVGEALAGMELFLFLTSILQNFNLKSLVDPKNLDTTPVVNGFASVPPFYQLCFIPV
T2 sequence (P08684 whole entry): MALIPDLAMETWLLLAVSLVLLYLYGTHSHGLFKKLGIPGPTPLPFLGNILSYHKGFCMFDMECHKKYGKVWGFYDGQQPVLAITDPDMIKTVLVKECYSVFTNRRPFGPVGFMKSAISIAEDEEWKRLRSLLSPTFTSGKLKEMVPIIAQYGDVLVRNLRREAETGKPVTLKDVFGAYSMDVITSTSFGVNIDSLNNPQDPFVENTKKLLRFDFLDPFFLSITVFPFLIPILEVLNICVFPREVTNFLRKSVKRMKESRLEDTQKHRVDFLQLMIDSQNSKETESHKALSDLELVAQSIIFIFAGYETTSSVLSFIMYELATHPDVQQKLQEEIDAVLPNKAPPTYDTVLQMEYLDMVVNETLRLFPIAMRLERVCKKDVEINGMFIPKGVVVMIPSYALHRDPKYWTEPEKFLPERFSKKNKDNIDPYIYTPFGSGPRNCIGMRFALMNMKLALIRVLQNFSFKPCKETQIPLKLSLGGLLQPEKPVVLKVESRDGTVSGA
Chain of Cytochrome P450 2D6 (P10635 whole entry): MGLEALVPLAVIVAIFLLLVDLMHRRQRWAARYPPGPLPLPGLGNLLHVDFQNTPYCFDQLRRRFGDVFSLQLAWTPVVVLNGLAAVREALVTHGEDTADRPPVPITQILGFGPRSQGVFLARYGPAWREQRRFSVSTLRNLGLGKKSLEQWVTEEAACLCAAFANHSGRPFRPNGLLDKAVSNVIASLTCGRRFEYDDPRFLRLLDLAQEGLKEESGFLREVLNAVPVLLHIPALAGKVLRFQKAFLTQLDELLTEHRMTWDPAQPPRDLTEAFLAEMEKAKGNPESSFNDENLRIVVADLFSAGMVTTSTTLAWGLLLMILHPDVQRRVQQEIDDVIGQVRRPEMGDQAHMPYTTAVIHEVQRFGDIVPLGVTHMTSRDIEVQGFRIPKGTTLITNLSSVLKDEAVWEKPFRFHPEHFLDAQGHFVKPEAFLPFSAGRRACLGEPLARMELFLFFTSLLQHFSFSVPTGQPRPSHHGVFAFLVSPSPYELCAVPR

On to `CCOc1nc(-c2ncccn2)nc(NS(=O)(=O)c2ccc(C(C)(C)C)cc2)c1Oc1ccccc1OC`, for which the Drug metabolism result (on Cytochrome P450 2C9 [1]; in [3]; on Cytochrome P450 3A4 [4]) was “Metabolite_Detected” each time. Besides, the Stability at Cytochrome P450 2D6 is given as above 99%; on Cytochrome P450 2C9 [2], 99%; at Cytochrome P450 3A4 [5] it was 15%. Further, the remaining at 0.5 h, 5 µM in data set [6] worked out at 68.5%. In data set [7], the Retention_time is given as 5.96 min.

For the compound `COc1ccccc1Oc1c(NS(=O)(=O)c2ccc(C(O)(C(F)(F)F)C(F)(F)F)cc2)nc(-c2ncccn2)nc1OCCO`, the Activity was 0% in data set [8]; 0% in [10]; 0% in data set [11]; -1% in [16]; -1% in data set [17]; -1% in [23]. Moreover, the inhibition (in general, the relative decrease from the control value, in per cent) in [9] was -9%; in [14], 12%; in [18] it was -7%; in [19] it was 14%; in data set [21], 11%; in data set [24], -5%. In addition, the Stability at Cytochrome P450 2D6 is above 99%; at Cytochrome P450 2C9 [2], 100%; at Cytochrome P450 3A4 [5], 72.8%. For the same compound, the Drug metabolism entry (at Cytochrome P450 3A4 [12]; at Cytochrome P450 3A4 [13]; in data set [15]; in [22]) was “Metabolite_Detected” each time. Moreover, the remaining at 0.5 h, 5 µM in data set [6] came out at 90.1%. In data set [7], the Retention_time was 4.72 min. For the same compound, in data set [20], the IC50 – broadly, the midpoint of a concentration-inhibition curve – at 24 h was above 200 µM.
